# miR-122 sensor: blocks miR-122 activity in Huh7 sensor cells | Huh7 miR-122 Renilla luciferase sensor, 48 h; neutral wells = 0, positive control = 100 | activation (reporter increase), % at 12.5 µM | 340,000 tested, 0.3% active;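 active = mean replicate activation score at least 90 and every replicate individually at or above 90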;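 also: higher luciferase means less miR-122 activity so hits act as miR-122 inhibitors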
# Jurkat NFkB inh: inhibitors of the PMA/ionomycin-induced NF-kB reporter in Jurkat cells; AID 435003; PMA/ionomycin-induced NF-kB luciferase reporter, luminescence; 330,000 tested, 0.53% active; inhibition, % at 4 µM; in the data active = inhibition above about 50%
# NR2E3 ag-1: activates human photoreceptor nuclear receptor NR2E3; Q9Y5X4; GST-NR2E3/biotin-RetCOR TR-FRET, 1536-well; inhibition of corepressor binding, % at 4.78 µM; 320,000 tested, 0.12% active; AID 2300;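 active = percent inhibition above the cutoff of mean plus 3 SD of all tested compounds, set per screening campaign, cut at about 20% in these data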;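 also: 0% = DMSO wells and 100% = biotin wells as full block of FRET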
# Target sequence (Q9Y5X4 whole entry, looked up): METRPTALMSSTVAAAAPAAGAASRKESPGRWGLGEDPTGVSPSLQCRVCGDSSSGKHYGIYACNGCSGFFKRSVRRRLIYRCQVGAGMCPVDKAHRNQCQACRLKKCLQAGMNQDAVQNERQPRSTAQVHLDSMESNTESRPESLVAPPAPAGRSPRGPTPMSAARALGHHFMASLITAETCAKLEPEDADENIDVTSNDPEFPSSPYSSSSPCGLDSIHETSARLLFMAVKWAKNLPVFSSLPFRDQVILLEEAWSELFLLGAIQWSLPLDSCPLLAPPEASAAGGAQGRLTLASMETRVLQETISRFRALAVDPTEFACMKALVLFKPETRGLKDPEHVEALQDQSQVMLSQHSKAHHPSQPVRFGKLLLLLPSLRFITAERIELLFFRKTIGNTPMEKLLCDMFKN
#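 Test system: GST-NR2E3 and biotin-RetCOR proteins | Quantity: 1.35 nM GST-tagged NR2E3 final | Medium: Tris pH 7.5 | Also added: 7 nM biotin-RetCOR | Dosing: Compound at 4.8 µM, single dose | Timing: 5 h at 4 °C | Detection: Time-resolved FRET | Read-out basis: Percent inhibition | Benchmarks: Biotin wells as high control, 0.6% DMSO wells as low control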
# 697 NFkB inh: inhibitors of the PMA/ionomycin-induced NF-kB reporter in 697 B cells. 697 B-cell NF-kB luciferase reporter, 16 h. inhibition, % at 4 µM. 330,000 tested, 0.33% active; in the data active = inhibition above about 35%
# NR2E3 ag-2: activates human NR2E3 receptor; Q9Y5X4; CHO-S Gal4-NCOR/VP16-NR2E3 two-hybrid, luciferase; inhibition of corepressor binding, % at 3.98 µM; 360,000 tested, 0.35% active; AID 602229;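 active = inhibition above the mean of all tested compounds plus 3 SD, cut at about 70% in these data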;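 also: 0% = DMSO with NR2E3 transfected cells and 100% = cells lacking NR2E3 construct; higher means lower luciferase signal from less NR2E3 corepressor binding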
# FGF22 binding: shifts melting point of recombinant human FGF22; recombinant FGF22 thermal shift, SYPRO orange fluorescence; percent of sucrose octasulfate shift, DMSO zero; activity (Tm shift, normalised), % at 9.99 µM; 340,000 tested, 1.5% active; AID 651658;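 active = mean Tm shift, scaled 0 neutral to 100 positive control, at about 1.3% or above, every replicate too, limit read from the data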
# Target sequence (Q9HCT0 whole entry, looked up): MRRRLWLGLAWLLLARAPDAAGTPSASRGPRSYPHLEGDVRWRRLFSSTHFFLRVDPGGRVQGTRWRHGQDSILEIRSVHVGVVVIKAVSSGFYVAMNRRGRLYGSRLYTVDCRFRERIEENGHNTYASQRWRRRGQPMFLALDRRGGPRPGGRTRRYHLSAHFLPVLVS
# Starred values were filed as active, the others as inactive; ? = inconclusive; nt = no result shown; ! = not active in a repeat; [ ] = another dose, or the depositor's remark. Shown are actives, neighbours in structure and some others; about 2.2% of the full set was active somewhere.
SMILES,miR-122 sensor,Jurkat NFkB inh,NR2E3 ag-1,697 NFkB inh,NR2E3 ag-2,FGF22 binding
CCOc1ccc(Oc2ccc(NS(=O)(=O)c3cc(C(=O)O)ccc3Cl)cc2)cc1,0,-6,3,12,-28,0
Cc1cc(C(F)(F)F)c2c(N)c(C(=O)NCc3ccc(Cl)cc3)sc2n1,nt,nt,nt,nt,-20,43*
CN(C)S(=O)(=O)c1ccc2c(c1)nc(CCC(=O)O)n2C,-12,10,nt,9,2,nt
O=C(c1cc([N+](=O)[O-])cc([N+](=O)[O-])c1)N1CCCc2ccccc21,nt,4,-2,13,-33,43*
COCC(=O)N(C)C[C@H]1Oc2ncc(-c3ccccc3F)cc2C(=O)N([C@@H](C)CO)C[C@H]1C,nt,nt,nt,nt,nt,0
Nc1ccc(NC(=O)c2ccco2)c(Cl)c1,-19,-6,-1,-8,-24,44*
COc1cc(/C=N/NC(=O)C(=O)NCC2CCCO2)ccc1OCC(=O)N1CCOCC1 (configuration not stated),nt,3,-4,9,-33,44*
CCOc1ccc2nc(NC(=O)COC)sc2c1,5,-70,-2,-122,-176,nt
C[C@@H]1CN([C@H](C)CO)C(=O)Cc2cc(NC(=O)Nc3ccc4c(c3)OCO4)ccc2O[C@H]1CN(C)C(=O)Nc1ccccc1,-3[16.7 µM],nt,nt,nt,nt,0
C=CCN(CC=C)S(=O)(=O)c1ccc2nc(NC(=O)C(C)C)sc2c1,122*,27,1,-46,-84,nt
O=C(C[C@@H]1C[C@@H]2c3cc(NS(=O)(=O)c4ccccc4)ccc3O[C@@H]2[C@@H](CO)O1)N1CCCCC1,10[16.7 µM],nt,nt,nt,nt,0
Cc1ccc(-c2csc(NC(=O)c3cc([N+](=O)[O-])ccc3N3CCOCC3)n2)cc1,4,-2,1,-3,-18,0
O=C(Nc1ccc(S(=O)(=O)N2CCCC2)cc1)c1cnccn1,-1,2,0,21,-9,0
COc1ccc(/C=N\NC(=O)c2ccc(Cn3cc(Br)c([N+](=O)[O-])n3)o2)c(OC)c1C,nt,5,2,26,19,44*
C[C@@H]1CN([C@@H](C)CO)C(=O)c2cc(NS(=O)(=O)c3ccccc3)ccc2O[C@H]1CN(C)Cc1ccc2c(c1)OCO2,-7[16.7 µM],nt,nt,nt,nt,0
Cc1c(Cl)cnc(NC(=O)COC(=O)CCC(=O)c2cccs2)c1Cl,nt,nt,nt,nt,18,43*
Cc1cccc(C)c1-n1cccc1/C=C1/C(=N)N2C(=NC1=O)SN=C2S(C)(=O)=O,nt,-1,-1,0,-19,44*
COc1ccccc1N(CC(=O)N1CCCC1)S(=O)(=O)c1ccc(C)cc1,nt,3,0,7,-20,0
O=C(NC1CCCc2ccccc21)c1ccc([N+](=O)[O-])cc1 (configuration not stated),nt,16,-1,6,-12,43*
O=C(c1ccc(C(F)(F)F)cc1)C1CCCN(C(=O)CN2CCCC2=O)C1 (configuration not stated),7,-9,4,-17,-23,43*
COc1ccc(CN(C)C[C@H]2OCCCC[C@H](C)Oc3ccc(NS(C)(=O)=O)cc3C(=O)N([C@@H](C)CO)C[C@@H]2C)cc1,-1[16.7 µM],nt,nt,nt,nt,-1
O=C(CSc1nnc(-c2ccccc2)c(-c2ccccc2)n1)NCC1CCCO1 (configuration not stated),-4,9,nt,15,-39,43*
C[C@H](NC(=O)c1nc[nH]c1C(=O)NC[C@@H](C)O)c1ccccc1,0,nt,nt,nt,-11,43*
O=C(COc1ccccc1F)c1ccc(O)cc1O,218*,-9,-2,4,-35,nt
CN(CCc1ccccn1)C(=O)CC1C(=O)NCCN1Cc1ccc(-c2ccccc2)cc1 (configuration not stated),nt,-4,0,7,-9,44*
SMILES,miR-122 sensor,Jurkat NFkB inh,NR2E3 ag-1,697 NFkB inh,NR2E3 ag-2,FGF22 binding
c1csc(CNc2ncnc3ccc(-c4ccc5c(c4)OCO5)cc23)c1,?,-18,2,-12,-2,44*
N#Cc1ccc(C(=O)N2CCN(S(=O)(=O)c3ccc(Br)s3)CC2)cc1,nt,-2,4,11,6,44*
Cc1ccc(NC(=O)c2ccc(Br)o2)cc1S(=O)(=O)N(C)C,7,-39,-1,-7,-52,43*
COC(=O)[C@@]12C[C@@H](CC(=O)NCc3ccccc3)C(=O)N(Cc3cccc4ccccc34)C1=CCC(C)(C)C2,nt,nt,nt,nt,nt,20*
Cc1sc2ncn(CCC(=O)O)c(=O)c2c1C,-10,-2,2,6,0,nt
C[C@H](CO)N1C[C@H](C)[C@H](CN(C)S(C)(=O)=O)Oc2c(NC(=O)c3nc4ccccc4s3)cccc2C1=O,9[16.7 µM],nt,nt,nt,nt,0
C[C@@H]1CN([C@H](C)CO)C(=O)Cc2cc(NC(=O)C3CCCCC3)ccc2O[C@@H]1CN(C)C(=O)Nc1ccc2c(c1)OCO2,1[16.7 µM],nt,nt,nt,nt,0
CO[C@@H]1CN(C)C(=O)c2ccc(NC(=O)C3CC3)cc2OC[C@H](C)N(C(=O)c2ccncc2)C[C@H]1C,nt,nt,nt,nt,nt,0
O=C(Cc1ccc(Cl)cc1)Nc1nc2ccccc2[nH]1,1,-14,1,-22,-10,nt
CCC(=O)Nc1ccc2c(c1)C(=O)N(C)C[C@H](OC)[C@H](C)CN(CC1CCOCC1)[C@H](C)CO2,13[16.7 µM],nt,nt,nt,nt,nt
CCCn1nc(C(=O)OCC(=O)Nc2cccc(OC)c2)c2ccccc2c1=O,nt,-25,2,8,-16,43*
Cc1cc(C)nc(NC(=O)c2ccc(COc3ccccc3Cl)cc2)c1,-8,19,3,21,34,44*
Cc1c(C)n(CCc2ccccc2)c2ncnc(NCCCO)c12,nt,-65,-2,-101,-136,0
CC(C)CNC(=O)COC(=O)CCC(=O)c1cccs1,nt,-10,-3,-9,-9,43*
CC1(C)OC2OC(C(=O)N/N=C/c3ccccc3F)C3OC(C)(C)OC3C2O1 (configuration not stated),0,1,0,9,-31,44*
COc1ccc(NS(=O)(=O)c2cc([N+](=O)[O-])ccc2N/N=C/c2c(C)[nH]c3ccccc23)cc1,-6,nt,nt,nt,-14,0
COc1ccc(NC(=O)COc2nsnc2N2CCOCC2)cc1,nt,2,1,2,-12,nt
O=C(CCCN1C(=O)/C(=C\c2ccccc2)SC1=S)Nc1ccc(O)cc1,-3,6,0,11,8,0
O=C(NCCCn1ccnc1)c1ccc(S(=O)(=O)N2CCCCCC2)cc1,11,-15,1,-20,-5,nt

# Screens (PubChem BioAssay)
